This is an account of results in ChEMBL document CHEMBL1154414, “In vitro and in vivo activities of T-705 against arenavirus and bunyavirus infections” (Antimicrob Agents Chemother, 2007).

pEC50: −log10 of the molar value. Calls of active or inactive are those of the source. No cut-off for these calls is given here.

Assay [1] concerns Pichinde virus. Briefly: Antiviral activity against Pichinde virus An 4763 infected Syrian golden hamster assessed as mean viral titer per 0.1 g of liver at 40 mg/kg, po twice daily for 7 days administered 4 hrs before viral-challenge measured on day 7 of viral infection. The class given is functional. The gist of the method:
(§1)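 Hamsters (groups of 15, placebo 25-30) were dosed orally by gavage twice daily (drug suspended in 0.4% CMC) after bilateral intraperitoneal challenge with 65 PFU. Five per group were killed on day 7. Liver homogenate or serum was serially diluted onto triplicate B-SC-1 wells, CPE was read at 6-8 days, and the 50% endpoint was taken. Range was 2.8-9.5 log10 CCID50/0.1 g or 0.1 ml, with undetectable assigned <2.8.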

Assay [2] concerns Punta Toro virus. Briefly: Antiviral activity against Punta Toro virus Adames infected Syrian golden hamster assessed as mean viral titer per 0.1 g of liver at 30 mg/kg, […] measured on day 4 of viral infection. It is filed as functional. Particulars: route oral.
For assay [3], the system named is Pichinde virus. As to the kind of experiment: Antiviral activity against Pichinde virus An 4763 infected Syrian golden hamster assessed as mean serum ALT levels at 20 mg/kg, po twice daily for 7 days administered 72 hrs post viral-challenge measured on day 7 of viral infection. The class given is functional. The gist of the method: (§2)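 Hamsters were challenged intraperitoneally (bilateral, 65 PFU) and given twice-daily oral gavage doses (0.4% CMC vehicle). Five per group were sacrificed on day 7 and serum was collected. Serum ALT activity was measured by kinetic assay. Three sham-infected animals set the baselines.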

The test system of assay [4] is Punta Toro virus. As to the kind of experiment: Antiviral activity against 5000 PFU Punta Toro virus Adames infected C57BL/6 mouse assessed as mean viral titer per 0.1 mL of serum at 30 mg/kg, po twice daily administered 24 hrs post viral challenge measured on day 3 of viral infection. It is filed as functional. The gist of the method: (§3)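 Mice were infected subcutaneously with PTV and dosed by oral gavage twice daily; 5 per group (10 placebo) were killed on day 3 or 4. Liver homogenate or serum was serially diluted onto triplicate LLC-MK2 monolayers, and CPE was read 6–8 days later. 50% endpoints gave log10 CCID50 per 0.1 g liver or 0.1 ml serum. Detection range was 2.8–9.5; undetectable samples were assigned <2.8.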

Assay [5] deals with Punta Toro virus. As to the kind of experiment: Antiviral activity against 50 PFU Punta Toro virus Adames infected C57BL/6 mouse assessed as animals with detectable virus level in liver at 30 mg/kg, po twice daily administered 24 hrs post viral challenge measured on day 3 of viral infection. The class given is functional. The gist of the method: (§4)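 T-705 was suspended in 0.4% carboxymethylcellulose and given by oral gavage twice daily. Mice were infected subcutaneously with PTV. Five mice per group (10 placebo) were sacrificed on day 3 or 4. Liver homogenate or serum was serially diluted onto triplicate LLC-MK2 monolayers, and CPE was read at 6–8 days. The detection limit was 2.8 log10 CCID50 per 0.1 g liver or 0.1 ml serum.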

In assay [6] the test system is Pichinde virus. As to the kind of experiment: Antiviral activity against Pichinde virus An 4763 infected Syrian golden hamster assessed as animals with detectable virus level in liver at 20 mg/kg, po twice daily for 7 days administered 72 hrs post viral-challenge measured on day 7 of viral infection. It is filed as functional. The method, boiled down: as §1
Assay [7] concerns Rift Valley fever virus. Briefly: Antiviral activity against Rift Valley fever virus MP-12 assessed as inhibition of virus-induced visual cytopathic effect after 3 to 5 days. The class given is functional, organism-based. The method, boiled down: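 Virus in medium with 2% FBS was used at the CCID50 that gave maximal CPE. Half-log drug dilutions (DMSO stock, ≤1% DMSO at the top concentration) were added at infection. EC50 was derived by regression analysis.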

For assay [8], the system named is Pichinde virus. Briefly: Antiviral activity against Pichinde virus An 4763 infected Syrian golden hamster assessed as survival at 50 mg/kg, po twice daily for 7 days administered 72 hrs post viral-challenge. It is filed as functional. The method, boiled down:
(§5)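 Groups of 15 hamsters (placebo 25-30) were challenged intraperitoneally (bilateral, 65 PFU) and dosed twice daily by oral gavage in 0.4% CMC for 5 to 7 days.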

The test system of assay [9] is Punta Toro virus. Briefly: Antiviral activity against 5000 PFU Punta Toro virus Adames infected C57BL/6 mouse assessed as animals with detectable virus level in serum at 10 mg/kg, po twice daily administered 24 hrs post viral challenge measured on day 3 of viral infection. It is filed as functional. The method, boiled down:
as §3

The subject of assay [10] is Pichinde virus. Briefly: Antiviral activity against Pichinde virus An 4763 infected Syrian golden hamster assessed as inhibition of liver damage at 40 mg/kg, po twice daily for 7 days administered 4 hrs before viral-challenge measured on day 7 of viral infection. The arrangement: dose 40 mg/kg. It is filed as functional, organism-based. The method, boiled down:
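Hamsters were challenged intraperitoneally (bilateral, 65 PFU) and dosed twice daily by oral gavage in 0.4% CMC. On day 7, five animals per group were sacrificed. Livers were scored 0-4 for hepatic icterus (0 normal, 4 maximal yellow coloration), and serum ALT was measured by kinetic assay.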

Assay [11] concerns La Crosse virus. As to the kind of experiment: Antiviral activity against La Crosse virus assessed as inhibition of virus-induced visual cytopathic effect after 3 to 5 days. It is filed as functional, organism-based. The method, boiled down:
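Virus diluted in 2% FBS medium was added with half-log drug dilutions at infection. Plates were incubated at 37°C, 5% CO2, until maximal CPE in infected controls, then scored visually 3–5 days post-infection. EC50 was derived by regression analysis.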
For orientation: Cytopathic effects are the visible damage that an infection or toxin causes in cultured cells.

For assay [12], the system named is Pichinde virus. Briefly: Antiviral activity against Pichinde virus An 4763 infected Syrian golden hamster assessed as mean serum ALT levels at 40 mg/kg, po twice daily for 7 days administered 4 hrs before viral-challenge measured on day 7 of viral infection. It is filed as functional. The gist of the method: as §2
For assay [13], the system named is Punta Toro virus. As to the kind of experiment: Antiviral activity against 50 PFU Punta Toro virus Adames infected C57BL/6 mouse assessed as mean viral titer per 0.1 mL of serum at 30 mg/kg, po twice daily administered 24 hrs post viral challenge measured on day 3 of viral infection. The class given is functional. The method, boiled down:
(§6)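 Mice were infected subcutaneously with PTV and dosed by oral gavage twice daily with drug in 0.4% CMC. Five per group (10 placebo) were sacrificed on day 3 or 4. Serially diluted liver homogenate or serum went into triplicate LLC-MK2 wells, and CPE 50% endpoints were read at 6–8 days. The range was 2.8–9.5 log10 CCID50/0.1 g or 0.1 ml, with undetectable samples set to 2.8 and saturated samples to 9.5.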

Assay [14] relates to Pichinde virus. Briefly: Antiviral activity against Pichinde virus An 4763 infected Syrian golden hamster assessed as mean day of death at 50 mg/kg, po twice daily for 7 days administered 24 hrs post viral-challenge. It is filed as functional. The gist of the method:
as §5

In assay [15] the test system is Punta Toro virus. As to the kind of experiment: Antiviral activity against 50 PFU Punta Toro virus Adames infected C57BL/6 mouse assessed as mean viral titer per 0.1 mL of serum at 10 mg/kg, po twice daily administered 24 hrs post viral challenge measured on day 3 of viral infection. The class given is functional. The gist of the method: as §6
The test system of assay [16] is Punta Toro virus. As to the kind of experiment: Antiviral activity against 500 PFU Punta Toro virus Adames infected C57BL/6 mouse assessed as animals with detectable virus level in liver at 30 mg/kg, po twice daily administered 24 hrs post viral challenge measured on day 3 of viral infection. The class given is functional. The gist of the method:
as §4

The subject of assay [17] is Pichinde virus. Briefly: Antiviral activity against Pichinde virus An 4763 infected Syrian golden hamster assessed as mean viral titer per 0.1 mL of serum at 40 mg/kg, po twice daily for 7 days administered 4 hrs before viral-challenge measured on day 7 of viral infection. The class given is functional.
In assay [18] the test system is Punta Toro virus. As to the kind of experiment: Antiviral activity against 5000 PFU Punta Toro virus Adames infected C57BL/6 mouse assessed as animals with detectable virus level in serum at 30 mg/kg, po twice daily administered 24 hrs post viral challenge measured on day 3 of viral infection. It is filed as functional. The gist of the method:
as §3

The subject of assay [19] is Punta Toro virus. Briefly: Antiviral activity against 5000 PFU Punta Toro virus Adames infected C57BL/6 mouse assessed as mean day of death at 10 mg/kg, po twice daily for 5 days administered 24 hrs post viral challenge. It is filed as functional. The gist of the method:
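PTV was inoculated subcutaneously into mice in groups of 15 (25–30 placebo). Dosing was by oral gavage twice daily for 5–7 days, with T-705 suspended in 0.4% CMC and ribavirin in saline. Remaining animals were observed 21–28 days for survival and day of death. Test doses had first been checked for tolerance in uninfected animals.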

On to `NC(=O)c1nc(F)cnc1O` [FAVIPIRAVIR], for which the log10CCID50 in assay [1] is reported as under 3.2; in assay [2], under 3.5; in assay [4] it was under 3.3; in assay [13] it was under 4.4; in assay [15], 6.9; in assay [17] it was under 3. Besides, the Activity in [3] was 1890 IU/L; in assay [5], 40%; in [6], 100%; in assay [9] it was 80%; in assay [12], 30 IU/L; in assay [14], over 21 days. Besides, the Activity was 60% in assay [16], 80% in [18] and 4.4 days in assay [19]. Further, the pEC50 in assay [7] and in assay [11] was 4.49 throughout. Further, the Efficacy in assay [8] amounted to 60%. The outcome in [10] was Active.

Regarding `NC(=O)c1ncn([C@@H]2O[C@H](CO)[C@@H](O)[C@H]2O)n1` [RIBAVIRIN], the log10CCID50 in assay [1] is recorded as under 3.2; in [2], under 2.8; in assay [4], under 4.2; in assay [13], 6.1; in assay [15] it was under 4.9; in [17] it was under 3. For the same compound, the Activity is 67 IU/L in assay [3]; 20% in assay [5]; 100% in assay [6]; 100% in [9]; 30 IU/L in assay [12]; over 21 days in assay [14]. In addition, the Activity in assay [16] worked out at 60%; in assay [18] it was 60%; in [19], 4 days. Further, the pEC50 in [7] is 4.28; in assay [11], 4.15. Moreover, the Efficacy in [8] was 60%. Also, the result in [10] was Active.

For orientation: pEC50 means −log10 of the EC50, conventionally taken in molar units.
